Data from ChEMBL document CHEMBL1123157, “Thromboxane synthetase inhibitors and antihypertensive agents. 1. N-[(1H-imidazol-1-yl)alkyl]aryl amides and N-[(1H-1,2,4-triazol-1-yl)alkyl]aryl amides” (J Med Chem, 1986).
Active and inactive are the calls of the source.

Columns and labels:
[1] = tested on: Rattus norvegicus; experiment: Antihypertensive activity in spontaneously hypertensive rats at 100 mg/kg po/day for 2 days; type: functional, organism-based; set-up: dose 100 mg/kg
Procedure, shortened: (§1)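 Male 16-week-old Okamoto SHR (mean arterial pressure about 170 mmHg), 1-3 rats per compound. Given by gavage in 2% preboiled starch (50 mg/mL), 100 mg/kg or less, with 0.9% NaCl load (25 mL/kg). Second dose without saline 24 h later. Mean arterial pressure measured 28 h after first dose. Active if ≤116 mmHg in one rat or mean ≤122 mmHg in two.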

[2] = target: T1, Thromboxane-A synthase (Rattus norvegicus) (UniProt P49430); experiment: Inhibitory activity for thromboxane synthetase determined by TXB2 levels in platelets from spontaneously hypertensive rats.; set-up: concentration or dose not given beside the values; conditions: concentration not given here
T1 sequence (whole entry): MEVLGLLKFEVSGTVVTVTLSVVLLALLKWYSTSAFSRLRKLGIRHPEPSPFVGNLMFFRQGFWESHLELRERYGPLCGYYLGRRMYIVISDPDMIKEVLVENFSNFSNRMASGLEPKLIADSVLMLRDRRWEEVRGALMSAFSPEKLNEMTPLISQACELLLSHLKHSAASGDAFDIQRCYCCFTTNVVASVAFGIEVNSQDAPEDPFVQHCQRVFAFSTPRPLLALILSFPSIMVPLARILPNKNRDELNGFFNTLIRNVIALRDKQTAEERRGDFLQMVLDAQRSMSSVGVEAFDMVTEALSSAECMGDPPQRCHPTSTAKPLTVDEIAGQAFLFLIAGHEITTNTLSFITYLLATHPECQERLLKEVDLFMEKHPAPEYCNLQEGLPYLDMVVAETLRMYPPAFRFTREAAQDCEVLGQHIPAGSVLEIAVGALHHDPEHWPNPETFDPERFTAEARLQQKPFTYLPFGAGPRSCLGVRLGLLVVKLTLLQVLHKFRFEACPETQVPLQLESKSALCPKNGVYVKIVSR
Procedure, shortened: (§2)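 Washed SHR platelets in oxygenated Krebs phosphate buffer, pH 7.4, 4.5-6.0 × 10^4/μL, incubated with vehicle or drug for 10 min at 37 °C. Stopped with ice and citric acid. Supernatant TXB2 measured by RIA; TXB2 in boiled controls subtracted; % inhibition calculated. IC50 read graphically from % inhibition vs log concentration; single-point screen at 10^-4 M.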

[3] = tested on: Rattus norvegicus; experiment: Antihypertensive activity in spontaneously hypertensive rats tested at 100 mg/kg po/day for 2 days; type: functional, organism-based; set-up: dose 100 mg/kg; procedure, shortened: as §1
[4] = target: T2, Thromboxane-A synthase (Rattus norvegicus, UniProt P49430); experiment: compound was tested for inhibitory activity against thromboxane synthetase,; procedure, shortened: as §2
T2 sequence (P49430 whole entry): T1 sequence (whole entry)

[5] = target: T2, Thromboxane-A synthase; experiment: Compound was tested for inhibitory activity against thromboxane synthetase
Procedure, shortened: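 Washed SHR platelets in oxygenated Krebs phosphate buffer, pH 7.4, 4.5-6.0 × 10^4/μL, incubated with vehicle or drug for 10 min at 37 °C. Stopped with ice and citric acid. Supernatant TXB2 measured by RIA; TXB2 in boiled controls subtracted; % inhibition calculated.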

| SMILES | Activity [1] | inhibition [2] [%] | Activity [3] | IC50 [4] [nM] | IC50 [5] [nM] |
| --- | --- | --- | --- | --- | --- |
| O=C(NCCCn1ccnc1)c1cccc(Cl)c1 | Active | 75 | – | – | – |
| O=C(NCCCCCn1ccnc1)c1ccc(Cl)cc1 | – | 100 | inactive | 5000 | – |
| O=C(NCCCn1ccnc1)c1ccc(Br)cc1 | Active | 85 | – | – | – |
| O=C(NCCCCn1ccnc1)c1ccc(Br)cc1 | Active | 87 | – | – | – |
| CN(C)c1ccc(C(=O)NCCCn2cncn2)cc1 | Active | 64 | – | – | – |
| O=C(NCCCn1ccnc1)c1ccc(C(F)(F)F)cc1 | Active | 93 | – | – | – |
| O=C(Cc1cccc(Cl)c1)NCCCn1ccnc1 | Active | 75 | – | – | – |
| Cc1cn(CCCNC(=O)c2ccc(Cl)c(Cl)c2)cn1 | Active | 90 | – | – | – |
| CSc1ccc(C(=O)NCCCn2ccnc2)cc1 | – | 100 | inactive | – | 500 |
| O=C(NCCCCn1ccnc1)c1ccc(Cl)cc1 | – | 95 | inactive | – | 5000 |
| O=C(NCCCn1cnc(-c2ccccc2)c1)c1ccc(Cl)cc1 | Active | 69 | – | – | – |
| O=C(NCCCn1ccnc1)c1cccc(C(F)(F)F)c1 | Active | 100 | – | – | 4000 |
| O=C(NCCCn1cncn1)c1ccccc1 | Active | 77 | – | – | – |
| Cc1cn(CCCNC(=O)c2ccc(C(F)(F)F)cc2)cn1 | Active | 92 | – | – | – |
| Cc1cn(CCCNC(=O)c2ccc(Br)cc2)cn1 | Active | 80 | – | – | – |
| O=C(/C=C/c1ccc(Cl)cc1)NCCCn1ccnc1 | Active | 98 | – | – | – |
| Cc1cn(CCCNC(=O)c2cccc(Cl)c2)cn1 | Active | 84 | – | – | – |
| O=C(NCCCn1ccnc1)c1ccc(I)cc1 | – | 97 | inactive | – | 550 |
| Nc1ccccc1C(=O)NCCCn1ccnc1 | Active | 89 | – | – | – |
| Cc1nccn1CCCNC(=O)c1ccc(C(F)(F)F)cc1 | Active | 36 | – | – | – |
| O=C(NCCCCCCCCn1ccnc1)c1ccc(Cl)cc1 | Active | 100 | – | – | 100 |
| Nc1ccc(Cl)cc1C(=O)NCCCn1ccnc1 | Active | 96 | – | – | – |
| O=C(NCCCCCn1ccnc1)c1ccc(C(F)(F)F)cc1 | – | 100 | inactive | – | 700 |
| O=C(NCCCn1ccnc1)c1ccc(Cl)cc1 | Active | 95 | – | – | – |
| Cc1ccc(CC(=O)NCCCn2ccnc2)cc1 | Active | 58 | – | – | – |
| O=C(NCCCn1ccnc1)c1cccc(Br)c1 | Active | 91 | – | – | – |
| O=C(NCCCCCCn1ccnc1)c1ccc(Cl)cc1 | – | 100 | inactive | – | 800 |
| C=CCNc1ccc(Cl)cc1C(=O)NCCCn1ccnc1 | Active | 95 | – | – | – |
| Cc1cn(CCCNC(=O)c2ccc(Cl)cc2)cn1 | Active | 93 | – | – | – |
